# Assay outcomes from PubChem BioAssay.
# MrgX1 ag: agonists of human MrgX1 receptor. Q96LB2. MrgX1-HEK293 cells, Fluo-4 calcium fluorescence, agonist mode; hits give high values. B-score at 10 µM. 0.44% of 310,000 active;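 active = calcium response B-score plate-corrected fluorescence ratio at least 3 library SD, with starting fluorescence B-score inside 5 SD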
# Target sequence (Q96LB2 whole entry, looked up): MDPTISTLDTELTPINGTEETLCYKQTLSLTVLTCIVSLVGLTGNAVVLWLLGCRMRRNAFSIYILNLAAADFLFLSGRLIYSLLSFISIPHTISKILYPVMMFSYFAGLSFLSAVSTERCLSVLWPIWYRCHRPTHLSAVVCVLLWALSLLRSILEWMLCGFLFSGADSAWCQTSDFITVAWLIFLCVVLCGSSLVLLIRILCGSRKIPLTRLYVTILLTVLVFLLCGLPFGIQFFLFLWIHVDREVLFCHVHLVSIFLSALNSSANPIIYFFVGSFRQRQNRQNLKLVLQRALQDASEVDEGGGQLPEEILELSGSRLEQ
#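 Material: MrgX1-expressing HEK293 cells / Dosing: compound as first of three additions / Incubation: overnight seeding, then 1 h dark dye loading / Signal: Fluo-4 NW calcium fluorescence / Evaluation: B-scored fluorescence response ratio / Benchmarks: positive and negative control wells on each plate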
# RGS4 block: human RGS4 inhibition; P49798; HEK293 M3R/RGS4 inducible, Fluo-4 calcium flux; hits give high values; triggered by carbachol at its EC20; B-score at 10 µM; 0.45% of 310,000 active;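 active = B-score, a plate-corrected calcium signal, over three deviations above library mean, with baseline fluorescence within five deviations of library mean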;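 also: RGS4 expression induced by doxycycline in cells with stable M3 receptor; B-score is computed from the integrated fluorescence ratio over baseline after carbachol; higher B-score means a larger calcium signal and so more RGS4 inhibition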
# RGS4 act: RGS4 potentiation or activation; HEK293 M3R/inducible RGS4, carbachol calcium flux Fluo4; hits give low values; B-score at 10 µM; 0.92% of 310,000 active; AID 463111;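 active = B-score of the integrated calcium signal more than 4 SD below the library mean, with starting fluorescence not abnormally high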;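 also: negative B-score means reduced calcium response which marks RGS4 activation or potentiation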
#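 Test system: HEK293 cells with stable M3R and inducible RGS4; also added: carbachol at ECmax as muscarinic agonist stimulus; schedule: dye loading 30 min 37 °C, buffer rest 30 min RT; technique: kinetic calcium fluorescence imaging with Fluo4-AM dye, 2 µM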
# MrgX1 antag: human MrgX1 receptor antagonism, primary screen. MRGX1-HEK293 calcium flux, Fluo-4, BAM8-22 antagonism; hits give low values. B-score at 10 µM. 1.3% of 310,000 active. AID 588676;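 active = calcium-response B-score plate-corrected more than 3 library SD below zero, starting fluorescence within 5 deviations, no agonist response on first addition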;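 also: peak minus trough fluorescence over baseline after final BAM8-22 challenge near maximal dose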
# MrgX1 allo act: allosterically activates human MrgX1 receptor signaling; Q96LB2; B-score at 10 µM; 0.63% of 310,000 active; MrgX1-HEK293, Fluo-4 calcium flux, FDSS; hits give high values; AID 588675;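 active = plate-corrected calcium response at least 3 library SD above typical, normal starting fluorescence, not activating the receptor alone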;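 also: compound read alongside a low EC10 to EC30 dose of BAM8-22 agonist; peak minus trough fluorescence over baseline measured at the second addition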
# A number is an active result; i = inactive; nt = not tested or not shown. Shown are actives, neighbours in structure and some others; about 3.5% of the full set was active somewhere.
SMILES,MrgX1 ag,RGS4 block,RGS4 act,MrgX1 antag,MrgX1 allo act
CCCCNC(=O)Cn1nc([N+](=O)[O-])c([N+](=O)[O-])c1C,i,i,i,-5.4,i
O=C(NNC(=O)c1cc(-c2cccc(Br)c2)nc2ccccc12)c1csc(N2CCOCC2)n1,i,i,-7.6,i,i
O=C(CCS(=O)(=O)c1ccc(F)cc1)N1CCOCC1,i,i,i,i,i
CN1CCN(Cc2ccc(Sc3ccc(Cl)cc3)c([N+](=O)[O-])c2)CC1,i,i,-8.3,i,i
O=c1cc(N2CCCC2)c2ccccc2o1,i,i,i,i,i
Cc1ccc(NC(=O)Cn2ccc([N+](=O)[O-])n2)cc1Cl,i,i,i,i,i
COc1ccc(S(=O)(=O)Nc2ccc(-c3ccc4nncn4n3)cc2)c(OC)c1,i,i,i,i,i
O=C(Oc1ccc2ccc(O)cc2c1)c1ccccc1Cl,i,i,i,i,i
Cn1nc(C(=O)Nc2ccccc2N2CCCC2)c2ccccc2c1=O,i,i,i,i,12
Cc1cc(C)c(C(=O)C(C)OC(=O)C2=COCCO2)cc1C (stereo not drawn),i,i,i,i,7.6
Cc1ccc2[nH]c(=O)c(CN(Cc3cccs3)Cc3nnnn3CC3CCCO3)cc2c1 (stereo not drawn),i,i,i,i,i
CN(C)C(=S)SCCn1c(N)nc(N(C)C)nc1=O,i,i,i,i,i
COc1ccc(C(CCN2CCCCC2)c2c(OC)cc(OC)c3c(-c4ccccc4)cc(=O)oc23)cc1 (stereo not drawn),i,i,i,i,14.2
Cc1c(Br)c([N+](=O)[O-])nn1CC(=O)NC1CCCCCC1,i,i,i,i,i
CCC(=O)NC(=S)NNC(=O)c1ccc(OC)cc1,i,i,i,i,i
N#C/C(=C/c1ccc(N2CCCCCC2)o1)c1cccc(F)c1,i,i,i,i,i
O=c1cc(N2CCCCC2)c(-c2ccccc2)nn1Cc1c(Cl)cccc1Cl,i,i,-7.06,i,i
CCc1ccc(NC(=S)NC2CC3CCCC(C2)N3Cc2ccccc2)cc1 (stereo not drawn),i,i,-8.7,i,i
CN(Cc1cnn(C)c1)C(=O)C1CCC(=O)N(Cc2ccc(Cl)cc2)C1 (stereo not drawn),i,i,i,i,i
Cc1noc(C)c1COc1ccc(C(=O)N2CCCC(C(F)(F)F)C2)cc1 (stereo not drawn),i,i,i,i,i
CCN(CC)c1ccc(/C=C2\C(=N)N3N=C(CC(=O)N4CCOCC4)SC3=NC2=O)cc1,28,i,i,i,i
COC(=O)CCCC(=O)N1CCC(CCC(=O)NCc2ccc(F)cc2)CC1,i,i,i,i,i
Cc1ccc(-n2nc3c(=O)n(CC(=O)NCc4ccccc4Cl)nc(C)c3c2C)cc1,i,i,i,i,i
COc1ccc(C(=O)N2CCCC(O)C2)cc1OC1CCN(C(C)C)CC1 (stereo not drawn),i,i,i,i,i
CC(=O)Nc1cccc(C(=O)/C=C/c2ccc[nH]2)c1,i,i,i,i,i
SMILES,MrgX1 ag,RGS4 block,RGS4 act,MrgX1 antag,MrgX1 allo act
CC(=O)Nc1sc2c(c1-c1nc3ccccc3s1)CCN(C(C)C)C2,27.5,nt,nt,i,i
O=c1oc2c3c4c(cc2s1)CCCN4CCC3,i,i,i,i,i
Nc1c(C(=O)NCCc2ccc(Cl)cc2)sc2ccc(S(=O)(=O)N3CCCCC3)cc12,i,9,i,i,i
O=C(Cn1c(CO)nc2ccccc21)NC1CCCCCC1,i,i,i,-10.2,i
CCN(CC)CCNc1ncnc2c1[nH]c1ccc(OC)cc12,i,i,i,i,i
CC1=NN(c2ccc(C)cc2)C(=O)/C1=C\c1ccc(Br)s1,i,i,i,-6.5,i
CCN1CCCC1CNC(=O)c1ccc(Sc2ccc(F)cc2)c([N+](=O)[O-])c1 (stereo not drawn),i,i,-9.9,i,i
O=C(CNc1ccc2ccccc2c1)N/N=C/C=C/c1cccc([N+](=O)[O-])c1,i,i,i,i,i
